This note sets out measurements from ChEMBL document CHEMBL3046821, “Phospholipase A2 inhibitors synthesized by two entomopathogenic bacteria, Xenorhabdus nematophila and Photorhabdus temperata subsp. temperata” (Appl Environ Microbiol, 2012).

Values after ≈ are worked out from the molar mass of the structure shown. Active and inactive are the calls of the source. The calls are words filed in the database; no cut-off is given here. Residues, ends and D or L forms follow the SMILES beside them.

The subject of assay [1] is Plutella xylostella. The assay can be described thus: Potentiation of 1000 ppm Bacillus thuringiensis-induced pathogenicity against Plutella xylostella (diamondback moth) fourth-instar larvae at 10000 ppm measured 48 hr post compound treatment. It counts as functional, organism-based. Summed up:
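P. xylostella larvae fed Chinese cabbage pieces (1 cm2) dipped 5 min in test solutions together with commercial B. thuringiensis subsp. kurstaki, briefly dried in dark. Mortality at 48 h, with dead meaning no coordinated movement on probing; 10 larvae per replicate, three replicates; arcsine-square-root transformed, LSD test.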

Assay [2] relates to Plutella xylostella. The assay can be described thus: Insecticidal activity against Plutella xylostella (diamondback moth) fourth-instar larvae fed on cabbage leaves soaked in compound solutions measured 48 hr post compound treatment by leaf-dipping method. It counts as functional. Summed up:
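Leaf-dip feeding assay: Chinese cabbage pieces (1 cm2) soaked 5 min in test solutions at predetermined concentrations, briefly dried in the dark, then fed to P. xylostella larvae (field-origin colony reared on cabbage at 25 ± 1°C, 16:8 h light:dark). Three replicates of 10 larvae per dose. Mortality scored at 48 h; dead = no coordinated movement when prodded. Dose-mortality curves give LC50.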

The subject of assay [3] is Spodoptera exigua. As to the kind of experiment: Inhibition of immune responses in Spodoptera exigua fifth-instar larvae assessed as inhibition of hemocytic nodulation in response to Escherichia coli challenge by stereomicroscopy. It counts as functional, organism-based. Particulars: read-out: I50. Summed up:
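Fifth-instar S. exigua injected with E. coli (3.2 × 10^4 cells) mixed with compound in 10 μl; after 8 h at 25°C melanized nodules counted under stereomicroscope at ×50. Three replicates; I50 derived.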

A short description of assay [4]: (§1) Inhibition of PLA2 in hemocytes of Spodoptera exigua fifth-instar larvae using pyrene-labeled phospholipid substrate by spectrofluorometry. It is filed as cell-based. Particulars: read-out: I50. Summed up:
(§2)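 PLA2 from fifth-instar S. exigua hemocytes: hemolymph spun 500 × g 10 min, hemocytes sonicated in PBS, 12,500 × g 10 min 4°C supernatant. Enzyme (10 μg) preincubated with 10 μl sample, 25°C, 10 min; pyrene-labeled phosphatidylcholine substrate added with BSA and CaCl2 in PBS pH 7.4; residual activity by fluorescence, ex 348/em 390 nm. Triplicate independent samplings; I50 derived.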

Assay [5] concerns Spodoptera exigua. Described as §1. It counts as cell-based. A digest of the protocol:
as §2

Assay [6] relates to Phenoloxidase (Spodoptera exigua). As to the kind of experiment: Inhibition of phenoloxidase activity in hemolymph of Spodoptera exigua fifth-instar larvae using DOPA substrate.

Broadly, the LC50 is the concentration lethal to half of the exposed cells or organisms. Low values mean greater toxicity, high ones lower toxicity.

Turning to `CC(=O)N[C@@H](Cc1ccccc1)C(=O)NCC(=O)N[C@H](C(=O)O)C(C)C` (Ac-Phe-Gly-Val-OH), in assay [1], the result was Active. The LC50 in assay [2] was found to be 8350 µg/mL (≈ 23 mM). In addition, the IC50 worked out at 423 µM in assay [3] and 428 µM in assay [4]. The inhibition result in assay [5] and in assay [6] was “Dose-dependent effect” in each case.
Turning to `c1ccc2[nH]ccc2c1` [INDOLE], the result in assay [1] was Active. Moreover, the 50% lethal concentration (LC50) in assay [2] turned out to be 6270 µg/mL (≈ 53.6 mM). Also, the results for the IC50 in assay [3] and in assay [4] were 52.9 µM and 64.9 µM, respectively. For the same molecule, in assay [5], the inhibition result is “Dose-dependent effect”.
On to `O=C1N[C@@H](Cc2ccc(O)cc2)C(=O)N2CCC[C@@H]12`, for which the result in assay [1] was Active. This molecule gave a median lethal concentration (LC50) in assay [2] of 5950 µg/mL (≈ 22.9 mM). Besides, the IC50 in assay [3] was 37.7 µM; in assay [4], 47.8 µM. The inhibition result in assay [5] was “Dose-dependent effect”.
`O=C1Cc2ccccc2N1` [OXINDOLE]: the outcome in assay [1] was Active. The molecule also had an LC50 in assay [2] of 4830 µg/mL (≈ 36.3 mM). Besides, the IC50 in assay [3] came out at 32.3 µM; in assay [4] it was 46.2 µM. The inhibition entry in assay [5] and in assay [6] was “Dose-dependent effect” throughout.
Turning to `O=C(O)[C@H](Cc1ccc(O)cc1)NC(=O)[C@@H]1CCCN1` (H-Pro-Tyr-OH), the outcome in assay [1] was Active. In assay [2], this molecule had a median lethal concentration (LC50) of 7690 µg/mL (≈ 27.6 mM). The IC50 was 473 µM in assay [3] and 522 µM in assay [4]. In addition, the inhibition result in assay [5] and in assay [6] was “Dose-dependent effect” in each case.
Consider `CC(=O)/C=C/c1ccccc1` [BUTENONE], for which the result in assay [1] was Active. Further, the inhibition result in assay [5] is “Dose-dependent effect”.
For the molecule `O=C(O)CCc1ccc(O)cc1` [HYDROXYPHENYL PROPIONIC ACID], in assay [1], the outcome was Active. Besides, the LC50 in assay [2] was 6640 µg/mL (≈ 40 mM). Besides, the IC50 is 58.7 µM in assay [3] and 49.5 µM in assay [4]. The inhibition result in assay [5] and in assay [6] was “Dose-dependent effect” in each case.
